Measured values collected from several papers.
Each line is one published result; the experiments were not run side by side.
PDE10A: cAMP and cAMP-inhibited cGMP 3',5'-cyclic phosphodiesterase 10A (PDE10A, Homo sapiens, UniProt Q9Y233)
SLC6A3: Sodium-dependent dopamine transporter (SLC6A3, Homo sapiens, UniProt Q01959)

Structure (SMILES)	target	test	test system	conditions	inhibition [%]
COc1ccc2c(Cc3ccc(OC)c(OC)c3)ncnc2c1	PDE10A	enzyme activity, inhibitor, FP	–	0.1 µM	22
CCOC(=O)[C@@]12C[C@@H]1[C@@H](n1cnc3c(NCc4cccc(Cl)c4)nc(C#Cc4ccc(Cl)s4)nc31)[C@H](O)[C@@H]2O	SLC6A3	ligand displacement, radioligand	–	10 µM	75
c1ccc2c(Cc3ccc4cnn(C5COC5)c4c3)nccc2c1	PDE10A	enzyme activity, inhibitor, FP	–	0.1 µM	6
C#Cc1cc(-c2cc(Nc3nc(N[C@@H](C)c4ccc(F)cn4)ncc3Cl)n[nH]2)ccc1C=O	Activated CDC42 kinase 1 (TNK2, Homo sapiens, UniProt Q07912)	enzyme activity, inhibitor	–	0.2 µM	73.3
CCOC(=O)[C@@]12C[C@@H]1[C@@H](n1cnc3c(NCCCCCCc4ccccc4)nc(C#Cc4ccc(Cl)s4)nc31)[C@H](O)[C@@H]2O	SLC6A3	ligand displacement, radioligand	–	10 µM	23
COc1ccc2c(Cc3cccc(-c4ccccc4)c3)ccnc2c1	PDE10A	enzyme activity, inhibitor, FP	–	0.1 µM	22
CCN1/C(=C/C(C)=O)Sc2ccc(F)cc21	SLC6A3	ligand displacement, radioligand	–	10 µM	1.26
Cc1cc(O)c(-c2ccc([C@@H](C)CN(C)C)cc2)c2c1[nH]c(=O)c1sccc12	Serine/threonine-protein kinase ATR (ATR, Homo sapiens, UniProt Q13535)	cell-free assay, inhibitor	–	0.1 µM, lysate	8.12
NC/C(=C\F)COc1cccc(Cn2c(=S)[nH]c(=O)c3[nH]cnc32)c1	SLC6A3	ligand displacement, radioligand	–	10 µM	< 50
CC(C)C[C@H](NC(=O)[C@@H](NC(=O)[C@@H](NC(=O)[C@@H]1CCCN1C(=O)[C@@H](N)CCC(=O)O)C(C)C)[C@@H](C)O)C(=O)N[C@H](C(=O)O)[C@@H](C)O	Angiotensin-converting enzyme (ACE, Homo sapiens, UniProt P12821)	enzyme activity, inhibitor	–	1.4 mM	47.2
O[C@@H]1[C@H](O)[C@@H]2C[C@@H]2[C@H]1n1cnc2c(NCCC3CC3)ncnc21	SLC6A3	transporter uptake, inhibitor, radiometric	HEK293	20 nM	50
COc1ccc2ccnc(Cc3ccc(OC)c(OC)c3)c2c1	PDE10A	enzyme activity, inhibitor, FP	–	0.1 µM	11
CCOC(=O)[C@@]12C[C@@H]1[C@@H](n1ccc3c(NCCCCCCCc4ccccc4)nc(C#Cc4ccccc4)nc31)[C@H](O)[C@@H]2O	SLC6A3	ligand displacement, radioligand	–	10 µM	25
COc1cc2ncnc(Cc3cccc(-c4ccccc4)c3)c2cc1OC	PDE10A	enzyme activity, inhibitor, FP	–	0.1 µM	63
CCOC(=O)[C@@]12C[C@@H]1[C@@H](n1cnc3c(NCc4cccc(Cl)c4)nc(I)nc31)[C@H](O)[C@@H]2O	SLC6A3	ligand displacement, radioligand	–	10 µM	37
Cc1cc(F)cc2c(CCC(=O)N[C@@H]3C(=O)NC[C@H]3O)c(-c3ccc(F)cc3)[nH]c12	SLC6A3	cell-free assay	–	10 µM	17
CCOC(=O)[C@@]12C[C@@H]1[C@@H](n1cnc3c(NCCCCCc4ccccc4)nc(I)nc31)[C@H](O)[C@@H]2O	SLC6A3	ligand displacement, radioligand	–	10 µM	85
COc1ccc2c(Cc3cccc(-c4ccccc4)c3)nccc2c1	PDE10A	enzyme activity, inhibitor, FP	–	0.1 µM	3
